Consider 5 compounds from ChEMBL document CHEMBL1811902, “Thermodynamic and biological evaluation of a thrombin binding aptamer modified with several unlocked nucleic acid (UNA) monomers and a 2'-C-piperazino-UNA monomer” (Bioorg Med Chem, 2011).

Series [1] can be described thus: Thermodynamic stability in pH 7.0 buffer containing 100 mM Kcl, 10 mM sodium cacodylate. Type of series: physicochemical. The procedure, abridged: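 UV melting at 295 nm over 5–95 °C at 0.2 °C/min. Samples annealed 5 min at 80 °C, then slowly cooled. Nine strand concentrations spanning 10^-5–10^-6 M, set from absorbance above 80 °C. Heating and cooling profiles recorded. Thermodynamic parameters from non-linear fitting of melting curves with a unimolecular transition model.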

The test system of series [2] is Plasma. The series can be described thus: Anticoagulant activity in human plasma assessed as time required for clot formation at 0.33 mM at 37 degC. Type of series: functional. The procedure, abridged:
(§1)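 Pooled citrate plasma from four healthy donors. Thrombin reagent pre-incubated with aptamer at 0.33 mM for 5 min, then mixed with an equal volume of plasma. Clotting time (thrombin time, seconds) read at 37 °C on an automated coagulation analyser. Antithrombin effect taken as the extra clotting time over a water-added reference.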

For series [3], the target named is Prothrombin (Homo sapiens, UniProt P00734). The series can be described thus: Binding affinity to thrombin at 37 degC by isothermal titration calorimetry. A digest of the protocol: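 ITC at 37 °C. One 0.2 µL pre-injection, discarded, then 19 × 2 µL injections. Heat of dilution from aptamer-into-buffer injections subtracted.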
The test system of series [4] is Plasma. Kind of series: Anticoagulant activity in human plasma assessed as time required for clot formation in presence of compound minus time required for clot formation in absence of compound at 0.33 mM at 37 degC. Type of series: functional. A digest of the protocol:
as §1

`Cc1cn([C@H]2C[C@H](OP(N)(=O)OC[C@H]3O[C@@H](n4cnc5c(=O)[nH]c(N)nc54)C[C@@H]3OP(N)(=O)OC[C@H]3O[C@@H](n4cnc5c(=O)[nH]c(N)nc54)C[C@@H]3O)[C@@H](COP(N)(=O)OC[C@@H](COP(N)(=O)O[C@H]3C[C@H](n4cnc5c(=O)[nH]c(N)nc54)O[C@@H]3COP(N)(=O)O[C@H]3C[C@H](n4cnc5c(=O)[nH]c(N)nc54)O[C@@H]3COP(N)(=O)O[C@H]3C[C@H](n4cc(C)c(=O)[nH]c4=O)O[C@@H]3COP(N)(=O)O[C@H]3C[C@H](n4cnc5c(=O)[nH]c(N)nc54)O[C@@H]3COP(N)(=O)OC[C@@H](COP(N)(=O)O[C@H]3C[C@H](n4cnc5c(=O)[nH]c(N)nc54)O[C@@H]3COP(N)(=O)O[C@@H]3C[C@@H](COP(N)(=O)O[C@H]4C[C@H](n5cc(C)c(=O)[nH]c5=O)O[C@@H]4COP(N)(=O)O[C@H]4C[C@H](n5cc(C)c(=O)[nH]c5=O)O[C@@H]4COP(N)(=O)O[C@H]4C[C@H](n5cnc6c(=O)[nH]c(N)nc65)O[C@@H]4COP(N)(=O)O[C@H]4C[C@H](n5cnc6c(=O)[nH]c(N)nc65)O[C@@H]4COC(=O)CCCC[C@@H]4SC[C@@H]5NC(=O)N[C@@H]54)O[C@H]3n3cnc4c(=O)[nH]c(N)nc43)O[C@H](CO)n3ccc(=O)[nH]c3=O)O[C@H](CO)n3ccc(=O)[nH]c3=O)O2)c(=O)[nH]c1=O` (stereo not given in full): the Tm in series [1] was determined as 48.1 °C. Moreover, the Time amounted to 28.7 s in series [2] and 9.7 s in series [4]. Besides, in series [3], the Kd (commonly the equilibrium constant for the complex coming apart) worked out at 0.3 µM.

Regarding `Cc1cn([C@H]2C[C@H](OP(N)(=O)OC[C@@H]3C[C@@H](OP(N)(=O)OC[C@H]4O[C@@H](n5cnc6c(=O)[nH]c(N)nc65)C[C@@H]4OP(N)(=O)OC[C@H]4O[C@@H](n5cc(C)c(=O)[nH]c5=O)C[C@@H]4OP(N)(=O)OC[C@H]4O[C@@H](n5cnc6c(=O)[nH]c(N)nc65)C[C@@H]4OP(N)(=O)OC[C@H]4O[C@@H](n5cc(C)c(=O)[nH]c5=O)C[C@@H]4OP(N)(=O)OC[C@H]4O[C@@H](n5cnc6c(=O)[nH]c(N)nc65)C[C@@H]4OP(N)(=O)OC[C@H]4O[C@@H](n5cnc6c(=O)[nH]c(N)nc65)C[C@@H]4OP(N)(=O)OC[C@H]4O[C@@H](n5cc(C)c(=O)[nH]c5=O)C[C@@H]4OP(N)(=O)OC[C@H]4O[C@@H](n5cc(C)c(=O)[nH]c5=O)C[C@@H]4OP(N)(=O)OC[C@H]4O[C@@H](n5cnc6c(=O)[nH]c(N)nc65)C[C@@H]4OP(N)(=O)OC[C@H]4O[C@@H](n5cnc6c(=O)[nH]c(N)nc65)C[C@@H]4O)[C@H](n4cnc5c(=O)[nH]c(N)nc54)O3)[C@@H](COP(N)(=O)O[C@H]3C[C@H](n4cc(C)c(=O)[nH]c4=O)O[C@@H]3COP(N)(=O)O[C@H]3C[C@H](n4cnc5c(=O)[nH]c(N)nc54)O[C@@H]3COP(N)(=O)O[C@H]3C[C@H](n4cnc5c(=O)[nH]c(N)nc54)O[C@@H]3COC(=O)CCCC[C@@H]3SC[C@@H]4NC(=O)N[C@@H]43)O2)c(=O)[nH]c1=O` (stereo not given in full) [THROMBIN BINDING APTAMER], in series [1], the Tm worked out at 42.2 °C. Also, the Time in series [2] came out at 32.6 s; in series [4], 13.6 s. The same compound yielded a Kd in series [3] of 0.0476 µM.

As to `Cc1cn([C@H]2C[C@H](OP(N)(=O)OC[C@@H]3C[C@@H](OP(N)(=O)OC[C@H]4O[C@@H](n5cnc6c(=O)[nH]c(N)nc65)C[C@@H]4OP(N)(=O)OC[C@H](COP(N)(=O)OC[C@H]4O[C@@H](n5cnc6c(=O)[nH]c(N)nc65)C[C@@H]4OP(N)(=O)OC[C@H]4O[C@@H](n5cc(C)c(=O)[nH]c5=O)C[C@@H]4OP(N)(=O)OC[C@H]4O[C@@H](n5cnc6c(=O)[nH]c(N)nc65)C[C@@H]4OP(N)(=O)OC[C@H]4O[C@@H](n5cnc6c(=O)[nH]c(N)nc65)C[C@@H]4OP(N)(=O)OC[C@H]4O[C@@H](n5cc(C)c(=O)[nH]c5=O)C[C@@H]4OP(N)(=O)OC[C@H]4O[C@@H](n5cc(C)c(=O)[nH]c5=O)C[C@@H]4OP(N)(=O)OC[C@H]4O[C@@H](n5cnc6c(=O)[nH]c(N)nc65)C[C@@H]4OP(N)(=O)OC[C@H]4O[C@@H](n5cnc6c(=O)[nH]c(N)nc65)C[C@@H]4O)O[C@H](CO)n4ccc(=O)[nH]c4=O)[C@H](n4cnc5c(=O)[nH]c(N)nc54)O3)[C@@H](COP(N)(=O)OC[C@@H](COP(N)(=O)O[C@H]3C[C@H](n4cnc5c(=O)[nH]c(N)nc54)O[C@@H]3COP(N)(=O)O[C@H]3C[C@H](n4cnc5c(=O)[nH]c(N)nc54)O[C@@H]3COC(=O)CCCC[C@@H]3SC[C@@H]4NC(=O)N[C@@H]43)O[C@H](CO)n3ccc(=O)[nH]c3=O)O2)c(=O)[nH]c1=O` (stereo not given in full), in series [1], the Tm amounted to 50.1 °C. Besides, the Time in series [2] came to 31.2 s; in series [4], 12.2 s. Binding in series [3] was characterised by a dissociation constant (Kd) of 1.3 µM.

`Cc1cn([C@H]2C[C@H](OP(N)(=O)OC[C@H]3O[C@@H](n4cnc5c(=O)[nH]c(N)nc54)C[C@@H]3OP(N)(=O)OC[C@H]3O[C@@H](n4cnc5c(=O)[nH]c(N)nc54)C[C@@H]3O)[C@@H](COP(N)(=O)O[C@H]3C[C@H](n4cc(C)c(=O)[nH]c4=O)O[C@@H]3COP(N)(=O)O[C@H]3C[C@H](n4cnc5c(=O)[nH]c(N)nc54)O[C@@H]3COP(N)(=O)O[C@H]3C[C@H](n4cnc5c(=O)[nH]c(N)nc54)O[C@@H]3COP(N)(=O)OC[C@@H](COP(N)(=O)OC[C@@H](COP(N)(=O)OC[C@@H](COP(N)(=O)O[C@H]3C[C@H](n4cnc5c(=O)[nH]c(N)nc54)O[C@@H]3COP(N)(=O)O[C@@H]3C[C@@H](COP(N)(=O)O[C@H]4C[C@H](n5cc(C)c(=O)[nH]c5=O)O[C@@H]4COP(N)(=O)O[C@H]4C[C@H](n5c(C)cc(=O)[nH]c5=O)O[C@@H]4COP(N)(=O)O[C@H]4C[C@H](n5cnc6c(=O)[nH]c(N)nc65)O[C@@H]4COP(N)(=O)O[C@H]4C[C@H](n5cnc6c(=O)[nH]c(N)nc65)O[C@@H]4COC(=O)CCCC[C@@H]4SC[C@@H]5NC(=O)N[C@@H]54)O[C@H]3n3cnc4c(=O)[nH]c(N)nc43)O[C@H](CO)n3ccc(=O)[nH]c3=O)O[C@H](CO)n3cnc4c(=O)[nH]c(N)nc43)O[C@H](CO)n3ccc(=O)[nH]c3=O)O2)c(=O)[nH]c1=O` (stereo not given in full): in series [1], the Tm came out at 27 °C. Further, the Time was 20.5 s in series [2] and 1.5 s in series [4]. In series [3], this compound had a Kd of 1.5 µM.

With `Cc1cn([C@H]2C[C@H](OP(N)(=O)OC[C@@H]3C[C@@H](OP(N)(=O)OC[C@H]4O[C@@H](n5cnc6c(=O)[nH]c(N)nc65)C[C@@H]4OP(N)(=O)OC[C@H]4O[C@@H](n5cc(C)c(=O)[nH]c5=O)C[C@@H]4OP(N)(=O)OC[C@H]4O[C@@H](n5cnc6c(=O)[nH]c(N)nc65)C[C@@H]4OP(N)(=O)OC[C@H]4O[C@@H](n5cc(C)c(=O)[nH]c5=O)C[C@@H]4OP(N)(=O)OC[C@H]4O[C@@H](n5cnc6c(=O)[nH]c(N)nc65)C[C@@H]4OP(N)(=O)OC[C@H]4O[C@@H](n5cnc6c(=O)[nH]c(N)nc65)C[C@@H]4OP(N)(=O)OC[C@H]4O[C@@H](n5cc(C)c(=O)[nH]c5=O)C[C@@H]4OP(N)(=O)OC[C@H]4O[C@@H](n5cc(C)c(=O)[nH]c5=O)C[C@@H]4OP(N)(=O)OC[C@H]4O[C@@H](n5cnc6c(=O)[nH]c(N)nc65)C[C@@H]4OP(N)(=O)OC[C@H]4O[C@@H](n5cnc6c(=O)[nH]c(N)nc65)C[C@@H]4O)[C@H](n4cnc5c(=O)[nH]c(N)nc54)O3)[C@@H](COP(N)(=O)OC[C@@H](COP(N)(=O)O[C@H]3C[C@H](n4cnc5c(=O)[nH]c(N)nc54)O[C@@H]3COP(N)(=O)O[C@H]3C[C@H](n4cnc5c(=O)[nH]c(N)nc54)O[C@@H]3COC(=O)CCCC[C@@H]3SC[C@@H]4NC(=O)N[C@@H]43)O[C@H](CN3CCNCC3)n3ccc(=O)[nH]c3=O)O2)c(=O)[nH]c1=O` (stereo not given in full), the Tm in series [1] was found to be 45.4 °C. In addition, the Time in series [2] is 21.3 s; in series [4], 2.3 s. The affinity in series [3], expressed as Kd, was 1.6 µM.
